Measurements from ChEMBL document CHEMBL5058577, “EUbOPEN Chemogenomics Library 2 (Multiplex)” (2022).

Test system: Fibroblast
Test: Multiplex assay against human fibroblast
Format: toxicity, cell-based
Procedure, shortened: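 Phenotypes for tubulin, mitochondrial mass and membrane permeability are expressed as per cents of healthy-nucleus cells. Cells were stained live at seeding with Hoechst33342, BioTracker Green Microtubule Cytoskeleton Dye, MitoTracker Red and Annexin V Alexa Fluor 680, then imaged after compound addition on a CQ1 microscope at 37°C and 5% CO2. Machine-learning gating in CellPathfinder separated Hoechst high-intensity objects from normal cells, divided normal cells by nuclear state (healthy, pyknosed, fragmented) and divided pyknosed cells into mitotic or apoptotic.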

[1] = 12 h, 1 µM, compound concentration 1 uM, replicate 1
[2] = 12 h, 1 µM, compound concentration 1 uM, replicate 2
[3] = 12 h, 10 µM, compound concentration 10 uM, replicate 1
[4] = 12 h, 10 µM, compound concentration 10 uM, replicate 2
[5] = 24 h, 1 µM, compound concentration 1 uM, replicate 1
[6] = 24 h, 1 µM, compound concentration 1 uM, replicate 2
[7] = 24 h, 10 µM, compound concentration 10 uM, replicate 1
[8] = 24 h, 10 µM, compound concentration 10 uM, replicate 2
[9] = 48 h, 1 µM, compound concentration 1 uM, replicate 1
[10] = 48 h, 1 µM, compound concentration 1 uM, replicate 2
[11] = 48 h, 10 µM, compound concentration 10 uM, replicate 1
[12] = 48 h, 10 µM, compound concentration 10 uM, replicate 2

**Q.** Which results are given for `Cl.Clc1ccc2nsnc2c1NC1=NCCN1` [TIZANIDINE HYDROCHLORIDE]?
**A.** Population Apoptotic (%) [1]: 38%; Population Fragmented Nuclei (%) [1]: 10%; Population Healthy Nuclei (%) [1]: 72%; Population Hoechst High Intensity Objects (%) [1]: 3%; Population Membrane Permeable-Phenotype (%) [1]: 0%; Population Mitochondria Different-Phenotype (%) [1]: 4%; Population Mitotic Cells (%) [1]: 61%; Population Normal (%) [1]: 96%; Population Pyknosed Nuclei (%) [1]: 17%; Population Tubulin-Different-Phenotype (%) [1]: 21%; Total Cell Count [1]: 155; Population Apoptotic (%) [2]: 33%; Population Fragmented Nuclei (%) [2]: 24%; Population Healthy Nuclei (%) [2]: 49%; Population Hoechst High Intensity Objects (%) [2]: 4%; Population Membrane Permeable-Phenotype (%) [2]: 5%; Population Mitochondria Different-Phenotype (%) [2]: 5%; Population Mitotic Cells (%) [2]: 66%; Population Normal (%) [2]: 95%; Population Pyknosed Nuclei (%) [2]: 25%; Population Tubulin-Different-Phenotype (%) [2]: 50%; Total Cell Count [2]: 182; Population Apoptotic (%) [3]: 36%; Population Fragmented Nuclei (%) [3]: 18%; Population Healthy Nuclei (%) [3]: 60%; Population Hoechst High Intensity Objects (%) [3]: 4%; Population Membrane Permeable-Phenotype (%) [3]: 0%; Population Mitochondria Different-Phenotype (%) [3]: 8%; Population Mitotic Cells (%) [3]: 64%; Population Normal (%) [3]: 95%; Population Pyknosed Nuclei (%) [3]: 20%; Population Tubulin-Different-Phenotype (%) [3]: 29%; Total Cell Count [3]: 129; Population Apoptotic (%) [4]: 21%; Population Fragmented Nuclei (%) [4]: 24%; Population Healthy Nuclei (%) [4]: 45%; Population Membrane Permeable-Phenotype (%) [4]: 7%; Population Mitochondria Different-Phenotype (%) [4]: 7%; Population Mitotic Cells (%) [4]: 78%; Population Pyknosed Nuclei (%) [4]: 29%; Population Tubulin-Different-Phenotype (%) [4]: 33%; Total Cell Count [4]: 143; Population Apoptotic (%) [5]: 52%; Population Fragmented Nuclei (%) [5]: 6%; Population Healthy Nuclei (%) [5]: 76%; Population Hoechst High Intensity Objects (%) [5]: 2%; Population Membrane Permeable-Phenotype (%) [5]: 0%; Population Mitochondria Different-Phenotype (%) [5]: 0%; Population Mitotic Cells (%) [5]: 47%; Population Normal (%) [5]: 97%; Population Pyknosed Nuclei (%) [5]: 16%; Population Tubulin-Different-Phenotype (%) [5]: 16%; Total Cell Count [5]: 146; Population Apoptotic (%) [6]: 42%; Population Fragmented Nuclei (%) [6]: 26%; Population Healthy Nuclei (%) [6]: 49%; Population Hoechst High Intensity Objects (%) [6]: 4%; Population Membrane Permeable-Phenotype (%) [6]: 9%; Population Mitochondria Different-Phenotype (%) [6]: 4%; Population Mitotic Cells (%) [6]: 57%; Population Normal (%) [6]: 95%; Population Pyknosed Nuclei (%) [6]: 24%; Population Tubulin-Different-Phenotype (%) [6]: 50%; Total Cell Count [6]: 182; Population Apoptotic (%) [7]: 45%; Population Fragmented Nuclei (%) [7]: 19%; Population Healthy Nuclei (%) [7]: 60%; Population Hoechst High Intensity Objects (%) [7]: 1%; Population Membrane Permeable-Phenotype (%) [7]: 0%; Population Mitochondria Different-Phenotype (%) [7]: 5%; Population Mitotic Cells (%) [7]: 54%; Population Normal (%) [7]: 98%; Population Pyknosed Nuclei (%) [7]: 20%; Population Tubulin-Different-Phenotype (%) [7]: 20%; Total Cell Count [7]: 122; Population Apoptotic (%) [8]: 47%; Population Healthy Nuclei (%) [8]: 48%; Population Hoechst High Intensity Objects (%) [8]: 2%; Population Membrane Permeable-Phenotype (%) [8]: 9%; Population Mitochondria Different-Phenotype (%) [8]: 6%; Population Mitotic Cells (%) [8]: 52%; Population Normal (%) [8]: 97%; Population Pyknosed Nuclei (%) [8]: 32%; Population Tubulin-Different-Phenotype (%) [8]: 34%; Total Cell Count [8]: 135; Population Apoptotic (%) [9]: 47%; Population Fragmented Nuclei (%) [9]: 17%; Population Healthy Nuclei (%) [9]: 71%; Population Hoechst High Intensity Objects (%) [9]: 2%; Population Membrane Permeable-Phenotype (%) [9]: 2%; Population Mitochondria Different-Phenotype (%) [9]: 1%; Population Mitotic Cells (%) [9]: 52%; Population Normal (%) [9]: 97%; Population Pyknosed Nuclei (%) [9]: 10%; Population Tubulin-Different-Phenotype (%) [9]: 19%; Total Cell Count [9]: 167; Population Apoptotic (%) [10]: 55%; Population Fragmented Nuclei (%) [10]: 29%; Population Healthy Nuclei (%) [10]: 47%; Population Hoechst High Intensity Objects (%) [10]: 6%; Population Membrane Permeable-Phenotype (%) [10]: 6%; Population Mitochondria Different-Phenotype (%) [10]: 8%; Population Mitotic Cells (%) [10]: 44%; Population Normal (%) [10]: 93%; Population Pyknosed Nuclei (%) [10]: 23%; Population Tubulin-Different-Phenotype (%) [10]: 56%; Total Cell Count [10]: 166; Population Apoptotic (%) [11]: 69%; Population Fragmented Nuclei (%) [11]: 26%; Population Healthy Nuclei (%) [11]: 56%; Population Hoechst High Intensity Objects (%) [11]: 2%; Population Membrane Permeable-Phenotype (%) [11]: 0%; Population Mitochondria Different-Phenotype (%) [11]: 5%; Population Mitotic Cells (%) [11]: 30%; Population Normal (%) [11]: 97%; Population Pyknosed Nuclei (%) [11]: 17%; Population Tubulin-Different-Phenotype (%) [11]: 26%; Total Cell Count [11]: 133; Population Apoptotic (%) [12]: 63%; Population Fragmented Nuclei (%) [12]: 35%; Population Healthy Nuclei (%) [12]: 42%; Population Membrane Permeable-Phenotype (%) [12]: 6%; Population Mitochondria Different-Phenotype (%) [12]: 11%; Population Mitotic Cells (%) [12]: 36%; Population Pyknosed Nuclei (%) [12]: 21%; Population Tubulin-Different-Phenotype (%) [12]: 44%; Total Cell Count [12]: 141
